Measurements published in paper PMC8721161 (International Journal of Nanomedicine, 2021).

What was measured:
[1] = In vitro dissolution / drug release study; type: physicochemical; conditions: 0.1 M phosphate buffer pH 6.8, 37±0.5 °C, dialysis bag, up to 12 h
Summary of the method: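 Free test compound, its cyclodextrin complex and the complex-loaded chitosan nanoparticles were placed in dialysis bags presoaked overnight. Medium was 100 mL of 0.1 M phosphate buffer, pH 6.8, at 37±0.5 °C. Samples were 0.45 µm filtered and assayed by UV at 388 nm.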

α-glucosidase enzyme = assay: Alpha-glucosidase enzyme inhibition activity; type: biochemical; conditions: concentration not given
Summary of the method: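 Enzyme was 0.02 U/μL α-glucosidase in 0.2 M sodium phosphate buffer, pH 6.8. Enzyme and buffer were preincubated 20 min with test compound in DMSO at 1000, 500, 250, 125 or 62.5 μg/mL. 0.02 M PNPG substrate was added for a further 30 min. The reaction was stopped with 0.2 M Na2CO3. Released p-nitrophenol was read at 405 nm and % inhibition calculated by formula.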

[2] = In vivo pharmacokinetic study, single oral dose, EPL in rabbit plasma by HPLC; design: species or system rabbits (Oryctolagus cuniculus)
Summary of the method: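 Non-pregnant adult rabbits (2.5±0.1 kg) in three groups of six got a single oral dose of free compound, complex or nanoparticles. Jugular blood went into EDTA at set times, was spun 12,000 rpm 30 min, and plasma stored −70 °C. Perchloric acid precipitation preceded C18 HPLC (acetonitrile:KH2PO4 60:40, pH 4.0; 388 nm; plasma calibration 0.02–10 μg/mL). Non-compartmental log-linear trapezoidal analysis gave parameters; mean±SD.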

cumulative drug release (%) [1]: 20–25%
potency against α-glucosidase enzyme inhibition (α-glucosidase enzyme): greater than 70%
Cmax ([2]; plasma, po): 4750 ± 3640 ng/mL
AUC ([2]; plasma, po, AUC0-α, single oral dose, mean±SD): 192 ± 165 µg·h/mL
AUC0-α ([2]; single oral dose, mean±SD): 191.5 ± 164.63 µg·h/mL
MRT ([2]; single oral dose, mean±SD): 47.22±3.88 H
T1/2 (elimination half-life) ([2]; single oral dose, mean±SD): 4 H
Structure (SMILES): CC(/C=C1\SC(=S)N(CC(=O)O)C1=O)=C\c1ccccc1 [EPL, Epalrestat]
